{"source": "paper PMC5028098", "about": "(International Journal of Nanomedicine, 2016)", "format_in_all_cases": "cell-based, human", "key": {"HUVECs": {"system": "HUVECs", "experiment": "Transwell migration", "conditions": "HUVECs in TCM from treated MDA-MB231 cells, dose-dependent for HBP"}, "MMP2": {"system": "MMP2", "experiment": "Western blot of MMP2 in HUVECs incubated with TCM", "conditions": "TCM 24 hours, dose-dependent for HBP", "procedure,_shortened": "(§1)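 HUVECs (2×10^5) were grown to 90% confluence, starved 12 h in 2% serum, then incubated 24 h with conditioned medium from MDA-MB231 cells treated with graded test-peptide concentrations. Cells were lysed on ice. Equal protein (40 μg, Bradford) was run on 10% SDS-PAGE and blotted to nitrocellulose. Primary antibody incubation was 4 h at 4°C, followed by HRP anti-rabbit IgG (1:2,000). Bands were quantified by densitometry relative to untreated-medium control; three experiments, mean ± SD.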"}, "MMP9": {"system": "MMP9", "experiment": "Western blot of MMP9 in HUVECs incubated with TCM", "conditions": "TCM 24 hours, decreased to a greater extent than MMP2 for HBP", "procedure,_shortened": "as §1"}}, "data": [{"substance": "VEGF", "values": [{"measurement": "effect on migration / number of invasive ECs", "setting": "HUVECs", "result": "no inhibitory effect"}, {"measurement": "expression of MMP2 in HUVECs", "setting": "MMP2", "result": "not affected"}, {"measurement": "expression of MMP9 in HUVECs", "setting": "MMP9", "result": "not affected"}]}]}
